ChEMBL document CHEMBL1275496, “In vivo pharmacodynamic target investigation for micafungin against Candida albicans and C. glabrata in a neutropenic murine candidiasis model” (Antimicrob Agents Chemother, 2008)
≈ marks a conversion by molar mass, not a printed value. *1 amine or outer side, *2 acyl side, *3 side chain or, on linkers, in order; H or OH if unused. Where a SMILES comes first, the peptide text is derived from it. Bridges are numbered along the chain shown (N, C = ends). [ ]: non-standard residue; d: D form. The star is where a group is joined. hTyr(3S-OH,4S-OH,3'-OSO3H) = N[C@H](C(=O)O)[C@H](O)[C@@H](O)c1ccc(O)c(OS(=O)(=O)O)c1; Orn(4R-OH,5R-OH) = O=C([C@H](C[C@@H](O)[C@@H](O)N[*:3])N[*:1])[*:2]; Pro(3S-OH,4S-Me) = C[C@H]1CN[C@H](C(=O)O)[C@H]1O; X1 = CCCCCOc1ccc(-c2cc(-c3ccc(C(=O)*)cc3)no2)cc1; Gln(3R-OH) = NC(=O)C[C@@H](O)[C@H](N)C(=O)O; Hyp = O=C(O)[C@@H]1C[C@@H](O)CN1

Legend:
[1] = tested on: Nakaseomyces glabratus; assay: Antifungal activity against Candida glabrata isolate 32930 infected in ICR/Swiss neutropenic mouse assessed as dose required for 1-log kill after 24 hrs; assay type: functional
Summary of the method: (§1)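 Neutropenic mice (cyclophosphamide sc 150 mg/kg day −4, 100 mg/kg day −1 and +2) infected iv by tail vein 2 h before therapy. Micafungin given ip every 24 h for 4 days at six fourfold-spaced dose levels, 0.078–80 mg/kg/24 h, 3 mice per group. Kidney CFU read at 96 h. Hill-model fit; dose giving 1 log10 below start-of-therapy burden.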

[2] = tested on: Nakaseomyces glabratus; assay: Fungistatic activity against Candida glabrata isolate 32930 infected in ICR/Swiss neutropenic mouse after 24 hrs; assay type: functional
Summary of the method: (§2)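 Neutropenic female ICR/Swiss mice received cyclophosphamide sc at 150 mg/kg on day −4, 100 mg/kg on day −1 and 100 mg/kg on day +2. Mice were infected iv via the tail vein, and ip micafungin in 0.15 M NaCl started 2 h later. Six dose levels from 0.078 to 80 mg/kg/24 h were given q24h for 4 days, 3 mice per dose. Kidney CFU were counted at 96 h. The static dose was derived from a sigmoid Emax (Hill) fit.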

[3] = Ratio of AUC in ICR/Swiss neutropenic mouse at static dose of 2.53 mg/kg, ip after 24 hrs to MIC for Candida albicans isolate 98-17; assay type: functional; conditions: route intraperitoneal
[4] = Ratio of AUC in ICR/Swiss neutropenic mouse at static dose of 0.06 mg/kg, ip after 24 hrs to MIC for Candida glabrata isolate 32930; assay type: functional; conditions: route intraperitoneal
[5] = tested on: Candida albicans; assay: Antifungal activity against Candida albicans isolate K1 infected in ICR/Swiss neutropenic mouse assessed as dose required for 1-log kill after 24 hrs; assay type: functional; summary of the method: as §1
[6] = tested on: Nakaseomyces glabratus; assay: Antifungal activity against Candida glabrata isolate 32930 by CLSI method; assay type: functional
Summary of the method: (§3)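 Broth microdilution MIC per CLSI M27-A2. Two endpoints were read against the drug-free control well: partial inhibition (M1, CLSI recommended) and complete inhibition (M2). Tests were run in duplicate on four separate occasions, and the value is the mean.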

[7] = Ratio of fAUC in ICR/Swiss neutropenic mouse at static dose of 2.84 mg/kg, ip after 24 hrs to MIC for Candida albicans isolate K1; assay type: functional; conditions: route intraperitoneal
[8] = Ratio of fAUC in ICR/Swiss neutropenic mouse at 1-Log kill dose of 1.69 mg/kg, ip after 24 hrs to MIC for Candida glabrata isolate 32930; assay type: functional; conditions: route intraperitoneal
[9] = tested on: Candida albicans; assay: Antifungal activity against Candida albicans isolate 98-17 infected in ICR/Swiss neutropenic mouse assessed as dose required for 1-log kill after 24 hrs; assay type: functional; summary of the method: as §1
[10] = Ratio of fAUC in ICR/Swiss neutropenic mouse at static dose of 9.25 mg/kg, ip after 24 hrs to MIC for Candida glabrata isolate 37661; assay type: functional; conditions: route intraperitoneal
[11] = Ratio of fAUC in ICR/Swiss neutropenic mouse at 1-Log kill dose of 2.0 mg/kg, ip after 24 hrs to MIC for Candida glabrata isolate 5376; assay type: functional; conditions: route intraperitoneal
[12] = tested on: Candida albicans; assay: Fungistatic activity against Candida albicans isolate 580 infected in ICR/Swiss neutropenic mouse after 24 hrs; assay type: functional; summary of the method: as §2
[13] = tested on: Candida albicans; assay: Fungistatic activity against Candida albicans isolate 98-17 infected in ICR/Swiss neutropenic mouse after 24 hrs; assay type: functional; summary of the method: as §2
[14] = AUC (0 to infinity) in Candida infected ICR/Swiss neutropenic mouse at 20 mg/kg, ip; assay type: ADME, organism-based; parameters: time infinity, dose 20 mg/kg, route intraperitoneal; conditions: plasma
Summary of the method: (§4)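 Single intraperitoneal micafungin doses (80, 20, 5 mg/kg in 0.2 ml, 0.15 M NaCl) given to infected neutropenic mice. Serum was taken from 3 mice per time point at 1, 2, 4, 6, 8, 12, 24 and 48 h. Drug was measured by microbiologic assay with C. albicans K1 (LLOQ 0.12 μg/ml). Noncompartmental analysis; half-life by nonlinear least squares; AUC by trapezoidal rule.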

[15] = tested on: Nakaseomyces glabratus; assay: Antifungal activity against Candida glabrata isolate 5376 by CLSI method; assay type: functional; summary of the method: as §3
[16] = Ratio of fAUC in ICR/Swiss neutropenic mouse at static dose of 0.90 mg/kg, ip after 24 hrs to MIC for Candida glabrata isolate 5376; assay type: functional; conditions: dose 0.9 mg/kg; route intraperitoneal
[17] = Ratio of fAUC in ICR/Swiss neutropenic mouse at 1-Log kill dose of 5.46 mg/kg, ip after 24 hrs to MIC for Candida glabrata isolate 5592; assay type: functional; conditions: route intraperitoneal
[18] = Ratio of fAUC in ICR/Swiss neutropenic mouse at static dose of 3.88 mg/kg, ip after 24 hrs to MIC for Candida glabrata isolate 33616; assay type: functional; conditions: route intraperitoneal
[19] = tested on: Candida albicans; assay: Antifungal activity against Candida albicans isolate 580 by CLSI method; assay type: functional; summary of the method: as §3
[20] = tested on: Nakaseomyces glabratus; assay: Antifungal activity against Candida glabrata isolate 5376 infected in ICR/Swiss neutropenic mouse assessed as dose required for 1-log kill after 24 hrs; assay type: functional; summary of the method: as §1
[21] = tested on: Candida albicans; assay: Antifungal activity against Candida albicans isolate 98-210 infected in ICR/Swiss neutropenic mouse assessed as dose required for 1-log kill after 24 hrs; assay type: functional; summary of the method: as §1
[22] = Ratio of AUC in ICR/Swiss neutropenic mouse at 1-Log kill dose of 4.26 mg/kg, ip after 24 hrs to MIC for Candida glabrata isolate 34341; assay type: functional; conditions: route intraperitoneal
[23] = tested on: Candida albicans; assay: Fungistatic activity against Candida albicans isolate 98-210 infected in ICR/Swiss neutropenic mouse after 24 hrs; assay type: functional; summary of the method: as §2
[24] = Half life in Candida infected ICR/Swiss neutropenic mouse at 80 mg/kg, ip; assay type: ADME, organism-based; parameters: dose 80 mg/kg, route intraperitoneal; conditions: in vivo; summary of the method: as §4
[25] = Ratio of AUC in ICR/Swiss neutropenic mouse at 1-Log kill dose of 5.46 mg/kg, ip after 24 hrs to MIC for Candida glabrata isolate 5592; assay type: functional; conditions: route intraperitoneal
[26] = tested on: Nakaseomyces glabratus; assay: Antifungal activity against Candida glabrata isolate 570 by CLSI method; assay type: functional; summary of the method: as §3
[27] = Ratio of fAUC in ICR/Swiss neutropenic mouse at 1-Log kill dose of 20.6 mg/kg, ip after 24 hrs to MIC for Candida glabrata isolate 37661; assay type: functional; conditions: route intraperitoneal
[28] = tested on: Nakaseomyces glabratus; assay: Antifungal activity against Candida glabrata isolate 33616 by CLSI method; assay type: functional
Summary of the method: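 Broth microdilution per CLSI M27-A2. The MIC was read at partial inhibition (M1) and at complete inhibition (M2) against the drug-free control. Done in duplicate on four separate occasions and reported as the mean.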

[29] = tested on: Nakaseomyces glabratus; assay: Antifungal activity against Candida glabrata isolate 513 by CLSI method; assay type: functional; summary of the method: as §3
[30] = Ratio of fAUC in ICR/Swiss neutropenic mouse at static dose of 1.98 mg/kg, ip after 24 hrs to MIC for Candida albicans isolate 580; assay type: functional; conditions: route intraperitoneal
[31] = Cmax in Candida infected ICR/Swiss neutropenic mouse at 80 mg/kg, ip; assay type: ADME, organism-based; parameters: dose 80 mg/kg, route intraperitoneal; conditions: in vivo; summary of the method: as §4
[32] = tested on: Mus musculus; assay: (§5) Cmax in Candida infected ICR/Swiss neutropenic mouse at 20 mg/kg, ip; assay type: ADME, organism-based; parameters: dose 20 mg/kg, route intraperitoneal; conditions: in vivo; summary of the method: as §4
[33] = as §5; assay type: ADME, organism-based; parameters: dose 20 mg/kg, route intraperitoneal; conditions: ICR/Swiss, in vivo; summary of the method: as §4
[34] = Ratio of AUC in ICR/Swiss neutropenic mouse at static dose of 1.80 mg/kg, ip after 24 hrs to MIC for Candida glabrata isolate 5592; assay type: functional; conditions: dose 1.8 mg/kg; route intraperitoneal

SMILES: CCCCCOc1ccc(-c2cc(-c3ccc(C(=O)N[C@H]4C[C@@H](O)[C@@H](O)NC(=O)[C@@H]5[C@@H](O)[C@@H](C)CN5C(=O)[C@H]([C@H](O)CC(N)=O)NC(=O)[C@H]([C@H](O)[C@@H](O)c5ccc(O)c(OS(=O)(=O)O)c5)NC(=O)[C@@H]5C[C@@H](O)CN5C(=O)[C@H]([C@@H](C)O)NC4=O)cc3)no2)cc1 [MICAFUNGIN] (X1-[Orn(4R-OH,5R-OH)]T[Hyp][hTyr(3S-OH,4S-OH,3'-OSO3H)][Gln(3R-OH)][Pro(3S-OH,4S-Me)]; lactam 1-C)
- Activity [1]: 1.69 mg/kg
- Activity [2]: 0.06 mg/kg
- RatioAUC/MIC [3]: 2333
- RatioAUC/MIC [4]: 236
- Activity [5]: 4.08 mg/kg
- MIC [6]: 0.016 µg/mL (≈ 0.0126 µM)
- MIC50 [6]: 0.008 µg/mL (≈ 0.0063 µM)
- fAUC/MIC [7]: 13
- fAUC/MIC [8]: 7.8
- Activity [9]: 4.6 mg/kg
- fAUC/MIC [10]: 2.5
- fAUC/MIC [11]: 19.7
- Activity [12]: 1.98 mg/kg
- Activity [13]: 2.53 mg/kg
- AUC(0-inf) [14]: 520 µg·h/mL
- MIC [15]: 0.016 µg/mL (≈ 0.0126 µM)
- MIC50 [15]: 0.008 µg/mL (≈ 0.0063 µM)
- fAUC/MIC [16]: 8.9
- fAUC/MIC [17]: 25
- fAUC/MIC [18]: 1.1
- MIC [19]: 0.016 µg/mL (≈ 0.0126 µM)
- MIC50 [19]: 0.008 µg/mL (≈ 0.0063 µM)
- Activity [20]: 2 mg/kg
- Activity [21]: 10.4 mg/kg
- RatioAUC/MIC [22]: 1960
- Activity [23]: 2.84 mg/kg
- half-life [24]: 16 h
- RatioAUC/MIC [25]: 10000
- MIC [26]: 0.03 µg/mL (≈ 0.0236 µM)
- MIC50 [26]: 0.016 µg/mL (≈ 0.0126 µM)
- fAUC/MIC [27]: 5.2
- MIC [28]: 0.5 µg/mL (≈ 0.394 µM)
- MIC50 [28]: 0.25 µg/mL (≈ 0.197 µM)
- MIC [29]: 0.03 µg/mL (≈ 0.0236 µM)
- MIC50 [29]: 0.016 µg/mL (≈ 0.0126 µM)
- fAUC/MIC [30]: 19.6
- Cmax [31]: 53000 ng/mL
- Cmax [32]: 28000 ng/mL
- Cmax [33]: 28000 ng/mL
- RatioAUC/MIC [34]: 3333
